Laboratory results published in ChEMBL document CHEMBL1137295, “Discovery of HIV-1 protease inhibitors with picomolar affinities incorporating N-aryl-oxazolidinone-5-carboxamides as novel P2 ligands” (J Med Chem, 2006).

Assays:
[1] = target: Human immunodeficiency virus type 1 protease (Human immunodeficiency virus 1, UniProt Q72874, Q7K); assay: Inhibition of wild type HIV1 protease Q7K mutant
Summary of the method: (§1)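 Protease desalted into 20 mM sodium acetate pH 5, about 50 nM apparent by A280. Preincubated with inhibitor in DMSO 20-30 min at room temperature. Buffer 0.1 M NaOAc, 1 M NaCl, 1 mM EDTA, 1 mM DTT, 2% DMSO, 1 mg/mL BSA, pH 4.7. Read 340/490 nm, 30 °C, ~10 min. Ki by nonlinear fit of initial velocity versus inhibitor concentration.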

[2] = target: Human immunodeficiency virus type 1 protease (Human immunodeficiency virus 1, UniProt Q72874, G48V/I54V/L10I/L63P/V82A); assay: Inhibition of HIV1 protease L10I/G48V/I54V/L63P/V82A mutant; summary of the method: as §1
[3] = target: Human immunodeficiency virus type 1 protease (Human immunodeficiency virus 1, UniProt Q72874, D30N/L63P/N88D); assay: Inhibition of HIV1 protease D30N/L63P/N88D mutant; summary of the method: as §1
[4] = target: Human immunodeficiency virus type 1 protease (Human immunodeficiency virus 1, UniProt Q72874, A71V/G73S/I84V/L10I/L63P/L90M); assay: Inhibition of HIV1 protease L10I/L63P/A71V/G73S/I84V/L90M mutant; summary of the method: as §1

Compound	Ki [1]	Ki [2]	Ki [3]	Ki [4]
CC(=O)c1ccc(N2C[C@@H](C(=O)N[C@@H](Cc3ccccc3)[C@H](O)CN(Cc3cccs3)S(=O)(=O)c3cc(F)c(F)cc3F)OC2=O)cc1	168 nM	–	–	–
COc1ccc(S(=O)(=O)N(CC(C)C)C[C@@H](O)[C@H](Cc2ccccc2)NC(=O)[C@@H]2CN(c3cccc(F)c3)C(=O)O2)cc1	0.083 nM	3.56 nM	0.08 nM	4.94 nM
COc1cccc(S(=O)(=O)N(CC2CCCO2)C[C@@H](O)[C@H](Cc2ccccc2)NC(=O)[C@@H]2CN(c3cccc(F)c3)C(=O)O2)c1 (single isomer, unassigned)	150 nM	–	–	–
COc1ccc(S(=O)(=O)N(CC(C)C)C[C@@H](O)[C@H](Cc2ccccc2)NC(=O)[C@H]2CN(c3ccccc3)C(=O)O2)cc1	10.7 nM	–	–	–
COc1cccc(S(=O)(=O)N(Cc2cccs2)C[C@@H](O)[C@H](Cc2ccccc2)NC(=O)[C@@H]2CN(c3cccc(F)c3)C(=O)O2)c1	189 nM	–	–	–
CC(C)CN(C[C@@H](O)[C@H](Cc1ccccc1)NC(=O)[C@@H]1CN(c2cccc(F)c2)C(=O)O1)S(=O)(=O)c1ccc2c(c1)OCO2	0.107 nM	–	–	–
O=C(N[C@@H](Cc1ccccc1)[C@H](O)CN(Cc1cccs1)S(=O)(=O)c1cc(F)c(F)cc1F)[C@@H]1CN(c2cccc(F)c2)C(=O)O1	160 nM	–	–	–
COc1ccc(S(=O)(=O)N(CC(C)C)C[C@@H](O)[C@H](Cc2ccccc2)NC(=O)[C@@H]2CN(c3ccc(C(C)=O)cc3)C(=O)O2)cc1	–	0.78 nM	0.179 nM	1.94 nM
CC(C)CN(C[C@@H](O)[C@H](Cc1ccccc1)NC(=O)[C@@H]1CN(c2cccc(C(F)(F)F)c2)C(=O)O1)S(=O)(=O)c1ccc(OC(F)(F)F)cc1	10 nM	–	–	–
COc1ccc(S(=O)(=O)N(CC(C)C)C[C@@H](O)[C@H](Cc2ccccc2)NC(=O)[C@@H]2CN(c3cccc(C(F)(F)F)c3)C(=O)O2)cc1	0.006 nM	–	–	–
COc1cccc(S(=O)(=O)N(CC(C)C)C[C@@H](O)[C@H](Cc2ccccc2)NC(=O)[C@@H]2CN(c3ccccc3)C(=O)O2)c1	3.8 nM	–	–	–
COc1cccc(S(=O)(=O)N(Cc2cccs2)C[C@@H](O)[C@H](Cc2ccccc2)NC(=O)[C@@H]2CN(c3ccc(C(C)=O)cc3)C(=O)O2)c1	29.5 nM	–	–	–
COc1cccc(S(=O)(=O)N(CC(C)C)C[C@@H](O)[C@H](Cc2ccccc2)NC(=O)[C@@H]2CN(c3ccc(C(C)=O)cc3)C(=O)O2)c1	0.84 nM	–	–	–
COc1ccc(S(=O)(=O)N(CC(C)C)C[C@@H](O)[C@H](Cc2ccccc2)NC(=O)[C@@H]2CN(c3ccccc3)C(=O)O2)cc1	0.1 nM	–	–	–
COc1ccc(S(=O)(=O)N(CC(C)C)C[C@@H](O)[C@H](Cc2ccccc2)NC(=O)[C@@H]2CN(c3ccc(F)c(F)c3)C(=O)O2)cc1	0.066 nM	1.18 nM	0.152 nM	8.69 nM
O=C(N[C@@H](Cc1ccccc1)[C@H](O)CN(Cc1cccs1)S(=O)(=O)c1cc(F)c(F)cc1F)[C@@H]1CN(c2ccccc2)C(=O)O1	170 nM	–	–	–
CC(=O)c1ccc(N2C[C@@H](C(=O)N[C@@H](Cc3ccccc3)[C@H](O)CN(CC(C)C)S(=O)(=O)c3ccc4c(c3)OCO4)OC2=O)cc1	0.016 nM	–	–	–
COc1ccc(S(=O)(=O)N(CC(C)C)C[C@@H](O)[C@H](Cc2ccccc2)NC(=O)[C@@H]2CN(c3cccc(F)c3)C(=O)O2)cc1F	0.07 nM	–	–	–
CC(C)CN(C[C@@H](O)[C@H](Cc1ccccc1)NC(=O)[C@@H]1CN(c2ccc(F)c(F)c2)C(=O)O1)S(=O)(=O)c1ccc(N)cc1	0.23 nM	–	–	–
COc1ccc(S(=O)(=O)N(CC(C)C)C[C@@H](O)[C@H](Cc2ccccc2)NC(=O)[C@@H]2CN(c3cccc(C(F)(F)F)c3)C(=O)O2)cc1F	0.072 nM	–	–	–

Compound	Ki [1]	Ki [2]	Ki [3]	Ki [4]
CC(=O)c1cccc(N2C[C@@H](C(=O)N[C@@H](Cc3ccccc3)[C@H](O)CN(CC(C)C)S(=O)(=O)c3ccc(OC(F)(F)F)cc3)OC2=O)c1	2 nM	–	–	–
CC(C)CN(C[C@@H](O)[C@H](Cc1ccccc1)NC(=O)[C@@H]1CN(c2ccccc2)C(=O)O1)S(=O)(=O)c1ccc(N)cc1	0.53 nM	2.08 nM	0.92 nM	10.3 nM
COc1ccc(S(=O)(=O)N(CC2CC2)C[C@@H](O)[C@H](Cc2ccccc2)NC(=O)[C@@H]2CN(c3cccc(F)c3)C(=O)O2)cc1	0.257 nM	–	–	–
CC(C)CN(C[C@@H](O)[C@H](Cc1ccccc1)NC(=O)[C@@H]1CN(c2cccc(F)c2)C(=O)O1)S(=O)(=O)c1ccc(N)cc1	0.17 nM	–	–	–
COc1ccc(S(=O)(=O)N(CC(C)C)C[C@@H](O)[C@H](Cc2ccccc2)NC(=O)[C@@H]2CN(c3ccc(C(C)=O)cc3)C(=O)O2)cc1F	0.08 nM	–	–	–
CC(C)CN(C[C@@H](O)[C@H](Cc1ccccc1)NC(=O)[C@@H]1CN(c2ccc(F)c(F)c2)C(=O)O1)S(=O)(=O)c1ccc2c(c1)OCO2	0.085 nM	–	–	–
COc1cccc(S(=O)(=O)N(CC2CCCO2)C[C@@H](O)[C@H](Cc2ccccc2)NC(=O)[C@@H]2CN(c3ccccc3)C(=O)O2)c1 (single isomer, unassigned)	42 nM	–	–	–
CC(C)CN(C[C@@H](O)[C@H](Cc1ccccc1)NC(=O)[C@H]1CN(c2ccccc2)C(=O)O1)S(=O)(=O)c1ccc(N)cc1	37.4 nM	–	–	–
COc1ccc(S(=O)(=O)N(CC(C)C)C[C@@H](O)[C@H](Cc2ccccc2)NC(=O)[C@@H]2CN(c3cccc(C(C)=O)c3)C(=O)O2)cc1	–	0.16 nM	0.039 nM	3.36 nM
COc1ccc(S(=O)(=O)N(CC2CC2)C[C@@H](O)[C@H](Cc2ccccc2)NC(=O)[C@@H]2CN(c3ccc(F)c(F)c3)C(=O)O2)cc1	0.58 nM	–	–	–
CC(=O)c1cccc(N2C[C@@H](C(=O)N[C@@H](Cc3ccccc3)[C@H](O)CN(CC(C)C)S(=O)(=O)c3ccc(N)cc3)OC2=O)c1	0.032 nM	–	–	–
CC(C)CN(C[C@@H](O)[C@H](Cc1ccccc1)NC(=O)[C@@H]1CN(c2cccc(C(F)(F)F)c2)C(=O)O1)S(=O)(=O)c1ccc(N)cc1	0.042 nM	4.42 nM	0.36 nM	12.3 nM
COc1ccc(S(=O)(=O)N(CC(C)C)C[C@@H](O)[C@H](Cc2ccccc2)NC(=O)[C@@H]2CN(c3cccc(OC)c3)C(=O)O2)cc1	0.045 nM	–	–	–
CC(C)CN(C[C@@H](O)[C@H](Cc1ccccc1)NC(=O)[C@@H]1CN(c2cccc(C(F)(F)F)c2)C(=O)O1)S(=O)(=O)c1ccc2c(c1)OCO2	0.016 nM	–	–	–
COc1cccc(S(=O)(=O)N(Cc2cccs2)C[C@@H](O)[C@H](Cc2ccccc2)NC(=O)[C@@H]2CN(c3ccccc3)C(=O)O2)c1	239 nM	–	–	–
COc1ccc(S(=O)(=O)N(CC(C)C)C[C@@H](O)[C@H](Cc2ccccc2)NC(=O)[C@@H]2CN(c3ccc(F)c(F)c3)C(=O)O2)cc1F	0.343 nM	–	–	–
COc1ccc(S(=O)(=O)N(CC2CC2)C[C@@H](O)[C@H](Cc2ccccc2)NC(=O)[C@@H]2CN(c3ccc(C(C)=O)cc3)C(=O)O2)cc1	0.8 nM	–	–	–
CC(=O)c1cccc(N2C[C@@H](C(=O)N[C@@H](Cc3ccccc3)[C@H](O)CN(CC(C)C)S(=O)(=O)c3ccc4c(c3)OCO4)OC2=O)c1	0.006 nM	0.72 nM	0.235 nM	3.51 nM
CC(=O)c1ccc(N2C[C@@H](C(=O)N[C@@H](Cc3ccccc3)[C@H](O)CN(CC(C)C)S(=O)(=O)c3ccc(N)cc3)OC2=O)cc1	0.184 nM	–	–	–
